System: KB
Assay: Cytotoxicity against human KB cells after 48 hrs by sulforhodamine B assay
Assay type: functional, cell-based
Settings: Homo sapiens, KB, 48 h; read-out: IC50; call rule not given here
Summary of the method: (§1)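 Cells kept below passage 15 in recommended medium with 10% FBS, gentamycin and amphotericin B, 37 °C, 5% CO₂. Seeded at 1 × 10⁴ cells/well overnight, then given serial two-fold dilutions (100 to 1.6) for 48 h, with untreated controls. Fixed in ice-cold 50% TCA, stained with 0.4% SRB in 1% acetic acid, read at 540 nm. IC₅₀ from dose–response curves of % growth inhibition.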

SMILES | IC50 [µM]
COC(=O)c1cc2cc(/C=C/C(=O)c3ccc(C)cc3)c3ccccc3c2oc1=O | 70.4
COC(=O)c1cc2cc(C=O)c3ccccc3c2oc1=O | 57.9
CCOC(=O)c1cc2cc(/C=C/C(=O)c3ccc(C)cc3)cc(C(C)CC)c2oc1=O (configuration not stated) | 18
CCOC(=O)c1cc2cc(C=O)cc(C(C)CC)c2oc1=O (configuration not stated) | 132
CCOC(=O)c1cc2cc(/C=C/C(=O)c3ccc(Cl)cc3)cc(C(C)CC)c2oc1=O (configuration not stated) | 14.3
CCOC(=O)c1cc2cc(C=O)c3ccccc3c2oc1=O | 124
COC(=O)c1cc2cc(/C=C/C(=O)c3ccccc3)c3ccccc3c2oc1=O | 90.8
CCC(C)c1cc(/C=C/C(=O)c2ccc(Cl)cc2)cc2cc(C(=O)OC)c(=O)oc12 (configuration not stated) | 28.2
CC(=O)c1cc2cc(C=O)c3ccccc3c2oc1=O | 109
CCC(C)c1cc(/C=C/C(=O)c2ccccc2)cc2cc(C(=O)OC)c(=O)oc12 (configuration not stated) | 13.4
COc1cccc2c1C(=O)c1c(O)c3c(c(O)c1C2=O)C[C@@](O)(C(=O)CO)C[C@@H]3O[C@H]1C[C@H](N)[C@H](O)[C@H](C)O1 [DOXORUBICIN] | 0.22
CCC(C)c1cc(C=O)cc2cc(C(C)=O)c(=O)oc12 (configuration not stated) | 176
CCOC(=O)c1cc2cc(/C=C/C(=O)c3ccccc3)cc(C(C)CC)c2oc1=O (configuration not stated) | 10.5
CCC(C)c1cc(C=O)cc2cc(C(=O)OC)c(=O)oc12 (configuration not stated) | 146

Same assay, conditions: kb

SMILES | IC50
CC(=O)c1cc2cc(/C=C/C(=O)c3ccc(C)cc3)c3ccccc3c2oc1=O | Not Active
CCC(C)c1cc(/C=C/C(=O)c2ccc(Cl)cc2)cc2cc(C(C)=O)c(=O)oc12 (configuration not stated) | Not Active
CCOC(=O)c1cc2cc(/C=C/C(=O)c3ccccc3)c3ccccc3c2oc1=O | Not Active
CCOC(=O)c1cc2cc(/C=C/C(=O)c3ccc(C)cc3)c3ccccc3c2oc1=O | Not Active
CC(=O)c1cc2cc(/C=C/C(=O)c3ccc(Cl)cc3)c3ccccc3c2oc1=O | Not Active
COC(=O)c1cc2cc(/C=C/C(=O)c3ccc(Cl)cc3)c3ccccc3c2oc1=O | Not Active
CCOC(=O)c1cc2cc(/C=C/C(=O)c3ccc(Cl)cc3)c3ccccc3c2oc1=O | Not Active
CC(=O)c1cc2cc(/C=C/C(=O)c3ccccc3)c3ccccc3c2oc1=O | Not Active

System: C-33-A
Assay: Cytotoxicity against human C33A cells after 48 hrs by sulforhodamine B assay
Assay type: functional, cell-based
Settings: Homo sapiens, C-33-A, 48 h; read-out: IC50
Summary of the method: as §1

SMILES | IC50 [µM]
COC(=O)c1cc2cc(/C=C/C(=O)c3ccc(C)cc3)c3ccccc3c2oc1=O | 52
COC(=O)c1cc2cc(C=O)c3ccccc3c2oc1=O | 30.1
CCOC(=O)c1cc2cc(/C=C/C(=O)c3ccc(C)cc3)cc(C(C)CC)c2oc1=O (configuration not stated) | 3.59
CCOC(=O)c1cc2cc(C=O)cc(C(C)CC)c2oc1=O (configuration not stated) | 64.3
CCOC(=O)c1cc2cc(/C=C/C(=O)c3ccc(Cl)cc3)cc(C(C)CC)c2oc1=O (configuration not stated) | 4.54
CCOC(=O)c1cc2cc(C=O)c3ccccc3c2oc1=O | 93.5
COC(=O)c1cc2cc(/C=C/C(=O)c3ccccc3)c3ccccc3c2oc1=O | 62.4
CCC(C)c1cc(/C=C/C(=O)c2ccc(Cl)cc2)cc2cc(C(=O)OC)c(=O)oc12 (configuration not stated) | 5.9
CC(=O)c1cc2cc(C=O)c3ccccc3c2oc1=O | 72.8
CCC(C)c1cc(/C=C/C(=O)c2ccccc2)cc2cc(C(=O)OC)c(=O)oc12 (configuration not stated) | 6.28
COc1cccc2c1C(=O)c1c(O)c3c(c(O)c1C2=O)C[C@@](O)(C(=O)CO)C[C@@H]3O[C@H]1C[C@H](N)[C@H](O)[C@H](C)O1 [DOXORUBICIN] | 0.82
CCC(C)c1cc(C=O)cc2cc(C(C)=O)c(=O)oc12 (configuration not stated) | 70
CCOC(=O)c1cc2cc(/C=C/C(=O)c3ccccc3)cc(C(C)CC)c2oc1=O (configuration not stated) | 8.12
CCC(C)c1cc(C=O)cc2cc(C(=O)OC)c(=O)oc12 (configuration not stated) | 88

Same assay, conditions: c-33-a

SMILES | IC50
CC(=O)c1cc2cc(/C=C/C(=O)c3ccc(C)cc3)c3ccccc3c2oc1=O | Not Active
CCC(C)c1cc(/C=C/C(=O)c2ccc(Cl)cc2)cc2cc(C(C)=O)c(=O)oc12 (configuration not stated) | Not Active
CCOC(=O)c1cc2cc(/C=C/C(=O)c3ccccc3)c3ccccc3c2oc1=O | Not Active
CCOC(=O)c1cc2cc(/C=C/C(=O)c3ccc(C)cc3)c3ccccc3c2oc1=O | Not Active
CC(=O)c1cc2cc(/C=C/C(=O)c3ccc(Cl)cc3)c3ccccc3c2oc1=O | Not Active
COC(=O)c1cc2cc(/C=C/C(=O)c3ccc(Cl)cc3)c3ccccc3c2oc1=O | Not Active
CCOC(=O)c1cc2cc(/C=C/C(=O)c3ccc(Cl)cc3)c3ccccc3c2oc1=O | Not Active
CC(=O)c1cc2cc(/C=C/C(=O)c3ccccc3)c3ccccc3c2oc1=O | Not Active

System: MCF7
Assay: Cytotoxicity against human MCF7 cells after 48 hrs by sulforhodamine B assay
Assay type: functional, cell-based
Settings: Homo sapiens, MCF7, 48 h; read-out: IC50
Summary of the method: as §1

SMILES | IC50 [µM]
COC(=O)c1cc2cc(/C=C/C(=O)c3ccc(C)cc3)c3ccccc3c2oc1=O | 118
COC(=O)c1cc2cc(C=O)c3ccccc3c2oc1=O | 61.7
CCOC(=O)c1cc2cc(/C=C/C(=O)c3ccc(C)cc3)cc(C(C)CC)c2oc1=O (configuration not stated) | 81.1
CCOC(=O)c1cc2cc(/C=C/C(=O)c3ccc(Cl)cc3)cc(C(C)CC)c2oc1=O (configuration not stated) | 11.1
CCOC(=O)c1cc2cc(C=O)c3ccccc3c2oc1=O | 155
COC(=O)c1cc2cc(/C=C/C(=O)c3ccccc3)c3ccccc3c2oc1=O | 103
CCC(C)c1cc(/C=C/C(=O)c2ccc(Cl)cc2)cc2cc(C(=O)OC)c(=O)oc12 (configuration not stated) | 10.8
CC(=O)c1cc2cc(C=O)c3ccccc3c2oc1=O | 147
CCC(C)c1cc(/C=C/C(=O)c2ccccc2)cc2cc(C(=O)OC)c(=O)oc12 (configuration not stated) | 11.4
COc1cccc2c1C(=O)c1c(O)c3c(c(O)c1C2=O)C[C@@](O)(C(=O)CO)C[C@@H]3O[C@H]1C[C@H](N)[C@H](O)[C@H](C)O1 [DOXORUBICIN] | 0.61
CCC(C)c1cc(C=O)cc2cc(C(C)=O)c(=O)oc12 (configuration not stated) | 141
CCOC(=O)c1cc2cc(/C=C/C(=O)c3ccccc3)cc(C(C)CC)c2oc1=O (configuration not stated) | 88.1

Same assay, conditions: mcf7

SMILES | IC50
CC(=O)c1cc2cc(/C=C/C(=O)c3ccc(C)cc3)c3ccccc3c2oc1=O | Not Active
CCC(C)c1cc(/C=C/C(=O)c2ccc(Cl)cc2)cc2cc(C(C)=O)c(=O)oc12 (configuration not stated) | Not Active
CCOC(=O)c1cc2cc(/C=C/C(=O)c3ccccc3)c3ccccc3c2oc1=O | Not Active
CCOC(=O)c1cc2cc(/C=C/C(=O)c3ccc(C)cc3)c3ccccc3c2oc1=O | Not Active
CC(=O)c1cc2cc(/C=C/C(=O)c3ccc(Cl)cc3)c3ccccc3c2oc1=O | Not Active
COC(=O)c1cc2cc(/C=C/C(=O)c3ccc(Cl)cc3)c3ccccc3c2oc1=O | Not Active
CCOC(=O)c1cc2cc(/C=C/C(=O)c3ccc(Cl)cc3)c3ccccc3c2oc1=O | Not Active
CC(=O)c1cc2cc(/C=C/C(=O)c3ccccc3)c3ccccc3c2oc1=O | Not Active
CCC(C)c1cc(C=O)cc2cc(C(=O)OC)c(=O)oc12 (configuration not stated) | Not Active

System: A549
Assay: Cytotoxicity against human A549 cells after 48 hrs by sulforhodamine B assay
Assay type: functional, cell-based
Settings: Homo sapiens, A549, 48 h; read-out: IC50
Summary of the method: as §1

SMILES | IC50 [µM]
COC(=O)c1cc2cc(C=O)c3ccccc3c2oc1=O | 75.7
CCOC(=O)c1cc2cc(/C=C/C(=O)c3ccc(C)cc3)cc(C(C)CC)c2oc1=O (configuration not stated) | 32.8
CCOC(=O)c1cc2cc(/C=C/C(=O)c3ccc(Cl)cc3)cc(C(C)CC)c2oc1=O (configuration not stated) | 12.8
CCC(C)c1cc(/C=C/C(=O)c2ccc(Cl)cc2)cc2cc(C(=O)OC)c(=O)oc12 (configuration not stated) | 16.7
CCC(C)c1cc(/C=C/C(=O)c2ccccc2)cc2cc(C(=O)OC)c(=O)oc12 (configuration not stated) | 10.7
COc1cccc2c1C(=O)c1c(O)c3c(c(O)c1C2=O)C[C@@](O)(C(=O)CO)C[C@@H]3O[C@H]1C[C@H](N)[C@H](O)[C@H](C)O1 [DOXORUBICIN] | 0.52
CCOC(=O)c1cc2cc(/C=C/C(=O)c3ccccc3)cc(C(C)CC)c2oc1=O (configuration not stated) | 12.9

Same assay, conditions: a549

SMILES | IC50
COC(=O)c1cc2cc(/C=C/C(=O)c3ccc(C)cc3)c3ccccc3c2oc1=O | Not Active
CC(=O)c1cc2cc(/C=C/C(=O)c3ccc(C)cc3)c3ccccc3c2oc1=O | Not Active
CCC(C)c1cc(/C=C/C(=O)c2ccc(Cl)cc2)cc2cc(C(C)=O)c(=O)oc12 (configuration not stated) | Not Active
CCOC(=O)c1cc2cc(/C=C/C(=O)c3ccccc3)c3ccccc3c2oc1=O | Not Active
CCOC(=O)c1cc2cc(/C=C/C(=O)c3ccc(C)cc3)c3ccccc3c2oc1=O | Not Active
CC(=O)c1cc2cc(/C=C/C(=O)c3ccc(Cl)cc3)c3ccccc3c2oc1=O | Not Active
COC(=O)c1cc2cc(/C=C/C(=O)c3ccc(Cl)cc3)c3ccccc3c2oc1=O | Not Active
CCOC(=O)c1cc2cc(C=O)c3ccccc3c2oc1=O | Not Active
COC(=O)c1cc2cc(/C=C/C(=O)c3ccccc3)c3ccccc3c2oc1=O | Not Active
CC(=O)c1cc2cc(C=O)c3ccccc3c2oc1=O | Not Active
CCC(C)c1cc(C=O)cc2cc(C(C)=O)c(=O)oc12 (configuration not stated) | Not Active
CCOC(=O)c1cc2cc(/C=C/C(=O)c3ccc(Cl)cc3)c3ccccc3c2oc1=O | Not Active
CC(=O)c1cc2cc(/C=C/C(=O)c3ccccc3)c3ccccc3c2oc1=O | Not Active
CCC(C)c1cc(C=O)cc2cc(C(=O)OC)c(=O)oc12 (configuration not stated) | Not Active

System: NIH3T3
Assay: Cytotoxicity against mouse NIH/3T3 cells after 48 hrs by sulforhodamine B assay
Assay type: functional, cell-based
Settings: Mus musculus, NIH3T3, 48 h; read-out: IC50
Summary of the method: as §1

SMILES | IC50 [µM]
COC(=O)c1cc2cc(C=O)c3ccccc3c2oc1=O | 66
CCOC(=O)c1cc2cc(/C=C/C(=O)c3ccc(Cl)cc3)cc(C(C)CC)c2oc1=O (configuration not stated) | 38.4
CCC(C)c1cc(/C=C/C(=O)c2ccc(Cl)cc2)cc2cc(C(=O)OC)c(=O)oc12 (configuration not stated) | 42.4

Same assay, conditions: nih3t3

SMILES | IC50
COC(=O)c1cc2cc(/C=C/C(=O)c3ccc(C)cc3)c3ccccc3c2oc1=O | Not Active
CCOC(=O)c1cc2cc(/C=C/C(=O)c3ccc(C)cc3)cc(C(C)CC)c2oc1=O (configuration not stated) | Not Active
CC(=O)c1cc2cc(/C=C/C(=O)c3ccc(C)cc3)c3ccccc3c2oc1=O | Not Active
CCC(C)c1cc(/C=C/C(=O)c2ccc(Cl)cc2)cc2cc(C(C)=O)c(=O)oc12 (configuration not stated) | Not Active
CCOC(=O)c1cc2cc(/C=C/C(=O)c3ccccc3)c3ccccc3c2oc1=O | Not Active
CCOC(=O)c1cc2cc(C=O)cc(C(C)CC)c2oc1=O (configuration not stated) | Not Active
CCOC(=O)c1cc2cc(/C=C/C(=O)c3ccc(C)cc3)c3ccccc3c2oc1=O | Not Active
CC(=O)c1cc2cc(/C=C/C(=O)c3ccc(Cl)cc3)c3ccccc3c2oc1=O | Not Active
COC(=O)c1cc2cc(/C=C/C(=O)c3ccc(Cl)cc3)c3ccccc3c2oc1=O | Not Active
CCOC(=O)c1cc2cc(C=O)c3ccccc3c2oc1=O | Not Active
COC(=O)c1cc2cc(/C=C/C(=O)c3ccccc3)c3ccccc3c2oc1=O | Not Active
CC(=O)c1cc2cc(C=O)c3ccccc3c2oc1=O | Not Active
CCC(C)c1cc(/C=C/C(=O)c2ccccc2)cc2cc(C(=O)OC)c(=O)oc12 (configuration not stated) | Not Active
CCC(C)c1cc(C=O)cc2cc(C(C)=O)c(=O)oc12 (configuration not stated) | Not Active
CCOC(=O)c1cc2cc(/C=C/C(=O)c3ccccc3)cc(C(C)CC)c2oc1=O (configuration not stated) | Not Active
CCOC(=O)c1cc2cc(/C=C/C(=O)c3ccc(Cl)cc3)c3ccccc3c2oc1=O | Not Active
CC(=O)c1cc2cc(/C=C/C(=O)c3ccccc3)c3ccccc3c2oc1=O | Not Active
CCC(C)c1cc(C=O)cc2cc(C(=O)OC)c(=O)oc12 (configuration not stated) | Not Active
